Data on eight molecules can be found in ChEMBL document CHEMBL2062365, “Suppressive effects of coumarins from Mammea siamensis on inducible nitric oxide synthase expression in RAW264.7 cells” (Bioorg Med Chem, 2012).

Usually inhibition stands for the drop in the measured response relative to a control, in per cent. By IC50 is commonly meant the concentration needed to halve the response being measured.

Structures are written as SMILES. Calls of active or inactive are those of the source. No cut-off for these calls is given here.

The test system of series [1] is RAW264.7. The series can be described thus: Antiinflammatory activity in mouse RAW264.7 cells assessed as inhibition of LPS-induced NO production at 10 uM incubated for 10 mins prior to LPS-challenge measured after 18 hrs by Griess method relative to control. Format: functional. A digest of the protocol: (§1)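 RAW264.7 cells (DMEM, 10% FBS, 37 °C, 5% CO2) seeded at 2.5 × 10^5 cells/well. After 6 h, nonadherent cells were washed off. Adherent cells were exposed to test compound for 10 min, then to LPS (E. coli 055:B5, final 10 µg/mL) for 18 h. Supernatant nitrite was measured by Griess reaction. Inhibition % = (A−B)/(A−C)×100, with C as the no-LPS control. IC50 was read graphically; N = 4, mean ± SEM. CAPE was the reference.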
(In general: The Griess reaction detects nitrite, a stable product of nitric oxide.)

Series [2] has as its system RAW264.7. The series can be described thus: Antiinflammatory activity in mouse RAW264.7 cells assessed as inhibition of LPS-induced NO production at 30 uM incubated for 10 mins prior to LPS-challenge measured after 18 hrs by Griess method relative to control. Format: functional. A digest of the protocol: as §1
Series [3] deals with RAW264.7. The series can be described thus: Antiinflammatory activity in mouse RAW264.7 cells assessed as inhibition of LPS-induced NO production incubated for 10 mins prior to LPS-challenge measured after 18 hrs by Griess method. Format: functional, cell-based. A digest of the protocol: as §1
For series [4], the system named is RAW264.7. The series is described as follows: Antiinflammatory activity in mouse RAW264.7 cells assessed as inhibition of LPS-induced NO production at 1 uM incubated for 10 mins prior to LPS-challenge measured after 18 hrs by Griess method relative to control. Format: functional. A digest of the protocol:
as §1

The nature of series [5]: Cytotoxicity against mouse RAW264.7 cells assessed as cell viability at 10 uM after 18 hrs by MTT assay. Format: cell-based. The following applies: read-out: Activity. The gist of the method: (§2)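 MTT viability assay. RAW264.7 cells seeded at 1.0 × 10^5 cells/well; after 6 h, nonadherent cells were washed off. Adherent cells were cultured with test compound for 18 h. MTT (5 mg/mL in PBS) was added for 2 h at 37 °C. Formazan was dissolved in isopropanol with 0.04 M HCl and OD read at 570 nm (reference 655 nm).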
On the technique in general: Formazan colour is commonly taken as a measure of viable cells.

Series [6] is described as follows: Cytotoxicity against mouse RAW264.7 cells assessed as cell viability at 30 uM after 18 hrs by MTT assay. Format: cell-based. The following applies: read-out: Activity. The gist of the method: as §2
Series [7] relates to RAW264.7. The series is described as follows: Antiinflammatory activity in mouse RAW264.7 cells assessed as inhibition of LPS-induced NO production at 3 uM incubated for 10 mins prior to LPS-challenge measured after 18 hrs by Griess method relative to control.
Series [8] relates to RAW264.7. The series can be described thus: Antiinflammatory activity in mouse RAW264.7 cells assessed as inhibition of LPS-induced iNOS expression at 1 to 30 uM incubated for 10 mins prior to LPS-challenge measured after 12 hrs by Western blot analysis. Format: functional, cell-based. The gist of the method: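 RAW264.7 cells (5.0 × 10^6/well, 6-well) adhered for 6 h. Compound was added for 10 min, then LPS (final 10 µg/mL) for 12 h. Lysates were sonicated and normalized by BCA. 50 µg protein/lane was run on 10% SDS–PAGE and transferred to PVDF. Blots were probed for iNOS and β-actin (primary 1:1000, HRP secondary 1:5000) and detected by ECL.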

The subject of series [9] is RAW264.7. The series can be described thus: Inhibition of SAPK/JNK phosphorylation in LPS-induced mouse RAW264.7 cells at 1 to 30 uM incubated for 10 mins prior to LPS-challenge measured after 30 mins by Western blot analysis. Format: cell-based. A digest of the protocol:
(§3)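 RAW264.7 cells (5.0 × 10^6/well) adhered for 6 h. Compound was added for 10 min, then LPS (final 10 µg/mL) for 30 min. BCA-normalized lysates, 25 µg/lane, were run on 10% SDS–PAGE and transferred to PVDF. Phospho-proteins (p-JNK, p-p38, p-STAT1 Ser727) were blocked in Blocking One-P, others (NF-κB p65) in Blocking One. Primary antibodies 1:1000 for 1 h at rt; detection by ECL.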

Series [10] has as its target MAP kinase p38 (Mus musculus) (UniProt P47811+O08911+Q9WUI1+Q9Z1B7). The series is described as follows: Inhibition of p38 phosphorylation in LPS-induced mouse RAW264.7 cells at 1 to 30 uM incubated for 10 mins prior to LPS-challenge measured after 30 mins by Western blot analysis. Format: cell-based. The gist of the method: as §3
For orientation: Immunoblotting shows a protein as a band on a membrane.

Series [11] has as its target T1, Signal transducer and activator of transcription 1 (Mus musculus) (UniProt P42225).
T1 sequence (whole entry): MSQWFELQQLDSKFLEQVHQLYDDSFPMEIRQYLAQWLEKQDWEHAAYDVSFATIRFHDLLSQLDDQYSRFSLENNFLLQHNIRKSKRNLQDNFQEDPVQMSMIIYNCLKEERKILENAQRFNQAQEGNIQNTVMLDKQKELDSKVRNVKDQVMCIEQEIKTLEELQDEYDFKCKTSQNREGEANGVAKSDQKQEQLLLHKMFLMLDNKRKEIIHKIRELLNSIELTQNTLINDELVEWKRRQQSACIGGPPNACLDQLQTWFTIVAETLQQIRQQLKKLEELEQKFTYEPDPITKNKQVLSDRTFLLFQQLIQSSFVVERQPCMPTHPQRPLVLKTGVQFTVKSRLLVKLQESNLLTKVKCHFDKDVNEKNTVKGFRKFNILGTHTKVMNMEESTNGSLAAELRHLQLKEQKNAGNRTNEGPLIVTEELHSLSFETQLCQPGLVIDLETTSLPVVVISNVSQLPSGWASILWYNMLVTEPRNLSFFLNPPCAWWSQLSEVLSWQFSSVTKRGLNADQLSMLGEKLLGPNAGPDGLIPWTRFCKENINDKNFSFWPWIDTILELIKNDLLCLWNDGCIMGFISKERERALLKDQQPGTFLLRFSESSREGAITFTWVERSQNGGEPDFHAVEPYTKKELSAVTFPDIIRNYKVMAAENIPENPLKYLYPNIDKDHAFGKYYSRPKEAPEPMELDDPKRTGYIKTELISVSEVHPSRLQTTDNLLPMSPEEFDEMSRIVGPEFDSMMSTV
The series is described as follows: Inhibition of STAT1 phosphorylation in LPS-induced mouse RAW264.7 cells incubated for 10 mins prior to LPS-challenge measured after 30 mins by Western blot analysis. Format: cell-based. The gist of the method:
as §3

Series [12] can be described thus: Cytotoxicity against mouse RAW264.7 cells assessed as cell viability at 3 uM after 18 hrs by MTT assay. Format: cell-based. The following applies: read-out: Activity. A digest of the protocol: as §2

As to `CCCc1cc(=O)oc2c3c(c(C(=O)C(C)CC)c(O)c12)OC(C)(C)C=C3` (centres undefined), in the series with RAW264.7 [1], the inhibition at 10 µM turned out to be 10.6%. The inhibition at 30 µM in the series with RAW264.7 [2] is 13.3%. In addition, the half-inhibitory concentration (IC50) in the series on RAW264.7 [3] was above 30 µM.

On to `CCC(C)C(=O)c1c(O)c(C/C=C(\C)CCC=C(C)C)c(O)c2c([C@@H](O)CC)cc(=O)oc12` (some centres undefined) [SURANGIN C], for which the inhibition at 1 µM with RAW264.7 [4] was found to be 18.1%. In the series on RAW264.7 [1], the inhibition at 10 µM was found to be 56.7%. Also, the inhibition at 30 µM in the series with RAW264.7 [2] was 71.3%. For the same molecule, the viability at 18 h, 10 µM in series [5] was determined as 61.7%. Moreover, in [6], the viability at 18 h, 30 µM stood at 42.9%. The IC50 in the series with RAW264.7 [3] worked out at 6.8 µM. For the same molecule, in the series on RAW264.7 [7], the inhibition at 3 µM came to 40.8%.

Turning to `CCCC(=O)c1c(O)c(CC=C(C)C)c2oc(=O)cc([C@@H](O)CC)c2c1O` [KAYEASSAMIN E], the inhibition at 1 µM in the series with RAW264.7 [4] amounted to 38.7%. For the same molecule, the inhibition at 10 µM in the series on RAW264.7 [1] turned out to be 67.1%. For the same molecule, the inhibition at 30 µM in the series with RAW264.7 [2] is 63.8%. Moreover, in series [5], the viability at 18 h, 10 µM came to 42.8%. The viability at 18 h, 30 µM in series [6] was 42.2%. The IC50 with RAW264.7 [3] was determined as 6.1 µM. Also, the inhibition at 3 µM with RAW264.7 [7] is 38.8%.

On to `Oc1ccc(-c2nc(-c3ccncc3)c(-c3ccc(F)cc3)[nH]2)cc1` [SB-202190], for which the inhibition at 10 µM with RAW264.7 [1] came out at 36.8%. The inhibition at 30 µM with RAW264.7 [2] amounted to 70.2%. The viability at 18 h, 30 µM in series [6] is 81.4%. For the same molecule, the IC50 in the series with RAW264.7 [3] came out at 16 µM.

For `CCC(C)C(=O)c1c2c(c3oc(=O)cc(-c4ccccc4)c3c1O)C=CC(C)(C)O2` (centres undefined), the inhibition at 10 µM with RAW264.7 [1] was 12.9%. Further, the inhibition at 30 µM in the series with RAW264.7 [2] is 18.3%. In the series with RAW264.7 [3], the half-inhibitory concentration (IC50) is above 30 µM.

For `CC[C@H](O)c1cc(=O)oc2c(CC=C(C)C)c(O)c(C(=O)CC(C)C)c(O)c12` [KAYEASSAMIN G], in the series with RAW264.7 [4], the inhibition at 1 µM stood at 51%. Further, the inhibition at 10 µM with RAW264.7 [1] is 81.5%. Further, in the series on RAW264.7 [2], the inhibition at 30 µM amounted to 72.3%. For the same molecule, in series [6], the viability at 18 h, 30 µM was 83.7%. In the series with RAW264.7 [3], the 50% inhibitory concentration (IC50) is 0.8 µM. Further, the inhibition result with RAW264.7 [8] is “Active”. For the same molecule, the inhibition result (in the series on RAW264.7 [9]; in series [10]) was “inactive” throughout. Also, the inhibition result in series [11] is “Dose-dependent effect”. Further, in the series with RAW264.7 [7], the inhibition at 3 µM was 55.9%.

For the molecule `CCC(C)C(=O)c1c(O)c(CC=C(C)C)c2oc(=O)cc([C@@H](O)CC)c2c1O` (some centres undefined) [KAYEASSAMIN F], the inhibition at 1 µM in the series on RAW264.7 [4] is 31.4%. The inhibition at 10 µM with RAW264.7 [1] was 60.7%. In the series with RAW264.7 [2], the inhibition at 30 µM is 63.1%. For the same molecule, in series [5], the viability at 18 h, 10 µM was found to be 55.2%. The viability at 18 h, 30 µM in series [6] was found to be 31.5%. Also, in the series with RAW264.7 [3], the IC50 was 6 µM. For the same molecule, in the series on RAW264.7 [7], the inhibition at 3 µM worked out at 41.3%.

For `CCC(C)C(=O)c1c(O)c(CC=C(C)C)c(O)c2c([C@H](CC)OC(C)=O)cc(=O)oc12` (some centres undefined), in the series on RAW264.7 [4], the inhibition at 1 µM was -1.5%. Moreover, the inhibition at 10 µM in the series on RAW264.7 [1] came to 50.5%. Besides, the inhibition at 30 µM with RAW264.7 [2] was 89.1%. Also, the viability at 18 h, 3 µM in series [12] came out at 55.3%. For the same molecule, in [5], the viability at 18 h, 10 µM was 29.9%. The viability at 18 h, 30 µM in [6] is 11%. Further, the IC50 with RAW264.7 [3] was 7.9 µM. Further, the inhibition at 3 µM in the series on RAW264.7 [7] is 24.2%.
